Paper PMC7227796 (ACS chemical neuroscience, 2020)
Like-named read-outs stand apart in the source and are kept apart here. Marks after values point to notes of the source that are not given here.

Tests used:
native AMPA receptors = assay: Radioligand binding at native AMPA receptors; conditions: rat synaptosomes, [3H]AMPA; for IC50: read-out: AMPA IC50, native iGluRs (synaptosomes)
Method in brief: (§1)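 Rat cortical synaptosomal membranes were labelled with 5 nM [3H]AMPA (AMPA), 5 nM [3H]KA (KA) or [3H]CGP39653 (NMDA). Test compound was run at 12–16 concentrations in triplicate, with three to six independent experiments. Cpm were fitted by nonlinear regression. Values are reported as pIC50 for AMPA and KA and as pKi for NMDA, each as mean with SEM.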

native KA receptors = assay: Radioligand binding at native KA receptors; conditions: rat synaptosomes, [3H]KA
Method in brief: as §1

native NMDA receptors = assay: Radioligand binding at native NMDA receptors; set-up: species or system rat; conditions: for NMDA pKi with SEM (in brackets) / Ki: rat synaptosomes, [3H]CGP-39653; for Ki: read-out: NMDA Ki, native iGluRs (synaptosomes)
Method in brief: as §1

GluK2 = GluK2 (Rattus norvegicus, UniProt P42260); assay: Radioligand binding at recombinant homomeric GluK2; conditions: for GluK2 % specific binding (Table 5): mean ± SD, ligand concentration not given
Method in brief: (§2)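 Membranes from sf9 cells expressing rat homomeric GluK1, GluK2 or GluK3 were incubated in 50 mM Tris-HCl, pH 7.1, for 2 h at 4 °C. Radioligand was [3H]-(S)-NF608 for GluK1 and [3H]kainic acid for GluK2 and GluK3. Samples were filtered on GF/B, washed twice with ice-cold buffer, dried for 1 h at 70 °C and counted by scintillation. Ki came from 12–16-point triplicate curves. Single-point % specific binding is mean ± SD of three experiments, at 10 μM test compound where stated.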

GluK3 = GluK3 (Rattus norvegicus, UniProt P42264); assay: Radioligand binding at recombinant homomeric GluK3; conditions: for GluK3 % specific binding (Table 5): mean ± SD, ligand concentration not given
Sequence of GluK3 (P42264 32-919): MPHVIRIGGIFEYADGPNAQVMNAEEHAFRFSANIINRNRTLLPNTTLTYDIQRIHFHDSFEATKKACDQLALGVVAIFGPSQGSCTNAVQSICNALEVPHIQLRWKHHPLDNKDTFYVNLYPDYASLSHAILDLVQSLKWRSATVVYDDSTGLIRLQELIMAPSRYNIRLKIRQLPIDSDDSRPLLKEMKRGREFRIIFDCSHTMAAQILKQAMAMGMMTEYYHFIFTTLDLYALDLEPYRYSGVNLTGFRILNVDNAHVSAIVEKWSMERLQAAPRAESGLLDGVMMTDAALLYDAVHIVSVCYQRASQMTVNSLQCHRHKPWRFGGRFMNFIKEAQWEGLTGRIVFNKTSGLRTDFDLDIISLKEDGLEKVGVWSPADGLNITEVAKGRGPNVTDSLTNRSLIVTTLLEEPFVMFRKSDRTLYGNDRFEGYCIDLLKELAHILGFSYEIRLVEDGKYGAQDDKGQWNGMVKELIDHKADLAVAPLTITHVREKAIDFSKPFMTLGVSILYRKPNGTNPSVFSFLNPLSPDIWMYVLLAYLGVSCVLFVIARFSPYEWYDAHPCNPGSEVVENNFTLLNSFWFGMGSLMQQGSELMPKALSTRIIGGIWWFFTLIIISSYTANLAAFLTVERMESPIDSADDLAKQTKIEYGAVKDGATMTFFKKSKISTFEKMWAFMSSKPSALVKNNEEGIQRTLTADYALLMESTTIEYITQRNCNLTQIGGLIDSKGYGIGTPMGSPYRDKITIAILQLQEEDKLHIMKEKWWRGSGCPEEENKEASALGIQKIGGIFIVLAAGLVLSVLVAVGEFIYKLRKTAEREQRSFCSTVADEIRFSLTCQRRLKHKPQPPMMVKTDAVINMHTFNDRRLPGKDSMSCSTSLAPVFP
Method in brief: as §2

GluK1 = GluK1 (Rattus norvegicus, UniProt P22756); assay: Radioligand binding at recombinant homomeric GluK1; conditions: for GluK1 % specific binding (Table 5): [3H]NF608, mean ± SD, ligand concentration not given
Sequence of GluK1 (P22756 31-920 isoform P22756-4 limits assumed): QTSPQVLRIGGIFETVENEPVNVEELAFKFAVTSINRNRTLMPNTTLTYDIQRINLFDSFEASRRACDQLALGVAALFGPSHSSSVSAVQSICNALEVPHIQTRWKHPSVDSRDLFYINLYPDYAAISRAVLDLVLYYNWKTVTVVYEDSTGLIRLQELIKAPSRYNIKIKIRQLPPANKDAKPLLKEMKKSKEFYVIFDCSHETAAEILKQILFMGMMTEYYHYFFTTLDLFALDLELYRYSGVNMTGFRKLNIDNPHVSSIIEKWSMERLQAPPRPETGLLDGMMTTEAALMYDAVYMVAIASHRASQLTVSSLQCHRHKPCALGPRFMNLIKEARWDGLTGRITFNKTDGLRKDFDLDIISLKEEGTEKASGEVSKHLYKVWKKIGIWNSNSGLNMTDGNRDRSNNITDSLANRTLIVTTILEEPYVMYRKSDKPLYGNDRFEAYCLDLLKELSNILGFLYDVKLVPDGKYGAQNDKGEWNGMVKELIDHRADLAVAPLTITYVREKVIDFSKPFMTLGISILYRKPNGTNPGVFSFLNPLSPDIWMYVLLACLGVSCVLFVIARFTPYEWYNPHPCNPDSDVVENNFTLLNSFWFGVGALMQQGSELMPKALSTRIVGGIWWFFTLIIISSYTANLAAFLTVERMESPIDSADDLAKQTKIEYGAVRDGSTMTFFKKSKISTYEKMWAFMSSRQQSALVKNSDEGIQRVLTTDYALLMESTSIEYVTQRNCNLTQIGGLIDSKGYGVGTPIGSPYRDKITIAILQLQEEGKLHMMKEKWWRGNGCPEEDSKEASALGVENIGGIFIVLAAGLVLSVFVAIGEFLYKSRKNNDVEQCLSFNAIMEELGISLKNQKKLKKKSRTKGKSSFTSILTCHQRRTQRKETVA
Method in brief: as §2

[1] = target: GluN1/GluN2A NMDA receptor (Rattus norvegicus, UniProt P35439+Q00959); assay: Two-electrode voltage-clamp recordings, Xenopus oocytes expressing GluN1/GluN2A; format: cell-based
Sequence of GluN1/GluN2A NMDA receptor (Q00959 23-1464, other chains not shown): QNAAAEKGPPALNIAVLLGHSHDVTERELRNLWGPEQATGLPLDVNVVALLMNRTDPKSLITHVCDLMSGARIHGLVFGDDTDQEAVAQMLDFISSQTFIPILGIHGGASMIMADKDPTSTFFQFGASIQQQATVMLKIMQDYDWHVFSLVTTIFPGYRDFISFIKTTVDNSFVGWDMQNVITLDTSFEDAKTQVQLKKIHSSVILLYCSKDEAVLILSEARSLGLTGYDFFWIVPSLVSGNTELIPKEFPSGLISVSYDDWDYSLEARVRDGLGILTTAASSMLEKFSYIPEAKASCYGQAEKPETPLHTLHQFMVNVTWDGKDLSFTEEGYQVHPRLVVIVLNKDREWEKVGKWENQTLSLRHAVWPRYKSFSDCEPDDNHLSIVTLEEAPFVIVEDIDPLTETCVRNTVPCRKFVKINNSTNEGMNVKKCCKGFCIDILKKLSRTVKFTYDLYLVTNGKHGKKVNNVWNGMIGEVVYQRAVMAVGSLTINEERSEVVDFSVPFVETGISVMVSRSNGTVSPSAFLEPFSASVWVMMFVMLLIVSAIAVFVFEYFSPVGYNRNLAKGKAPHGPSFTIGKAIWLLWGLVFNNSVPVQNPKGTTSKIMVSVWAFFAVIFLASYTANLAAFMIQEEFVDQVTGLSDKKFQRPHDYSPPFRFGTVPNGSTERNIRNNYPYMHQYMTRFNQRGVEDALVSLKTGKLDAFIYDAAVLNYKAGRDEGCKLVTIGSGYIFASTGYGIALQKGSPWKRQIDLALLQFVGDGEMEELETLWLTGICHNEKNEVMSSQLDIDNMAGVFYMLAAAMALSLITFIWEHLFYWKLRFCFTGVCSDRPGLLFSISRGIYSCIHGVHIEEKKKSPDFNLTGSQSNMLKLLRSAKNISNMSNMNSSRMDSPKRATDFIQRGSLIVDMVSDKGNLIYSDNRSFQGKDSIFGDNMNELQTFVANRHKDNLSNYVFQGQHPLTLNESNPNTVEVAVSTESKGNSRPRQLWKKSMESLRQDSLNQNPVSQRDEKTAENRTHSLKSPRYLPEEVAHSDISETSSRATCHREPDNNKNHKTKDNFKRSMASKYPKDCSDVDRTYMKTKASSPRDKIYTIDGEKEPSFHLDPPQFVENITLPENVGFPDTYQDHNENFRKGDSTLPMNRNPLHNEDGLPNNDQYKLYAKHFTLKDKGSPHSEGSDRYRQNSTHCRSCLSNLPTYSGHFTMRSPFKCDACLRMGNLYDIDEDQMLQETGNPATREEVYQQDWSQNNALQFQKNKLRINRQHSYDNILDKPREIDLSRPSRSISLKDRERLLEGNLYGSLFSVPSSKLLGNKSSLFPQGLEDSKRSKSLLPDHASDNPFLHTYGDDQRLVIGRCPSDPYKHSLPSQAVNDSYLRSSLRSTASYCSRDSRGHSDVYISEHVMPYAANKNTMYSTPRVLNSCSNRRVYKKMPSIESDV
Method in brief: (§3)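 Xenopus oocytes were injected with rat GluN1-1a and GluN2A, 2B, 2C or 2D cRNA at a 1:2 ratio. Two-electrode voltage clamp was run 2–6 days later at room temperature and −40 mV. Bath was 90 NaCl, 1 KCl, 10 HEPES, 0.5 BaCl2, 0.01 EDTA (mM), pH 7.4. Currents were evoked by 1 μM glutamate plus 100 μM glycine, with test compound gravity-perfused. Hill fits gave IC50 per oocyte (5–6 oocytes). Ki was derived by Cheng-Prusoff using earlier glutamate EC50 values.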

[2] = target: GluN1/GluN2B NMDA receptor (Rattus norvegicus, UniProt P35439+Q00960); assay: Two-electrode voltage-clamp recordings, Xenopus oocytes expressing GluN1/GluN2B; format: cell-based
Method in brief: as §3

[3] = target: GluN1/GluN2C NMDA receptor (Rattus norvegicus, UniProt P35439+Q00961); assay: Two-electrode voltage-clamp recordings, Xenopus oocytes expressing GluN1/GluN2C; format: cell-based
Sequence of GluN1/GluN2C NMDA receptor (Q00961 20-1237, other chains not shown): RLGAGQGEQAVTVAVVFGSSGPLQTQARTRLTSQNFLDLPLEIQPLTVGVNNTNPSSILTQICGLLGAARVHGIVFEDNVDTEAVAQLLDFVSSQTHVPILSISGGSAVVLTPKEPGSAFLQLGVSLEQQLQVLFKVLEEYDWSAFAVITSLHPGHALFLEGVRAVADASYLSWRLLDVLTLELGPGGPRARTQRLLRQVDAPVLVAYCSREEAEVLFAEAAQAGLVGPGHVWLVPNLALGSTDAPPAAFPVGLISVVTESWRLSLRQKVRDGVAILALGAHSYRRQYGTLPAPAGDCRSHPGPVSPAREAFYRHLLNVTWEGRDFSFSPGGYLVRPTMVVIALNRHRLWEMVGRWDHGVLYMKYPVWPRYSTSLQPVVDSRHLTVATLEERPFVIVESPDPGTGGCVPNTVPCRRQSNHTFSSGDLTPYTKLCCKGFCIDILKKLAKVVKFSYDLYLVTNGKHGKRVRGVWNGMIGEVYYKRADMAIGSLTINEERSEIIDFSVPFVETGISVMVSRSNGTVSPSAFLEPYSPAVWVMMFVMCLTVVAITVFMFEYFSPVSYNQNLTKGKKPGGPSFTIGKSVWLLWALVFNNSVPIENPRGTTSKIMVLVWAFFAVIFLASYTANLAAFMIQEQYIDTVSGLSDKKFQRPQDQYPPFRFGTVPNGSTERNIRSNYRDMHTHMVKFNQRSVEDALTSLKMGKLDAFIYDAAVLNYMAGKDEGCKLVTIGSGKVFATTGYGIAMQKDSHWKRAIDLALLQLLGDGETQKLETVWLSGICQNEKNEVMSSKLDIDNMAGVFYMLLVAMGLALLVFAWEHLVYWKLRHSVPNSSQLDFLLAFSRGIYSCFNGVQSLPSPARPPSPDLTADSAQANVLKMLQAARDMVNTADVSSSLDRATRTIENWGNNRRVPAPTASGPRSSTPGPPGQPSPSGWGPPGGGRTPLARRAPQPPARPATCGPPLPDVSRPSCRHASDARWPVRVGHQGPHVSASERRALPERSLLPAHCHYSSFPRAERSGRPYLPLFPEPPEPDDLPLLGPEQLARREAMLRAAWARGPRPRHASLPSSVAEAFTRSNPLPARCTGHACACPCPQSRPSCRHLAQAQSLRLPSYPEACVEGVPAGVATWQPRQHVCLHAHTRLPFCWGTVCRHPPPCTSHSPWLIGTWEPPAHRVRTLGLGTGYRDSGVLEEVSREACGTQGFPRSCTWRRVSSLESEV
Method in brief: as §3

[4] = target: GluN1/GluN2D NMDA receptor (Rattus norvegicus, UniProt P35439+Q62645); assay: Two-electrode voltage-clamp recordings, Xenopus oocytes expressing GluN1/GluN2D; format: cell-based
Method in brief: as §3

[5] = read-out: GluK2 Ki, cloned homomeric iGluRs, [3H]KA, mean ± SEM
[6] = read-out: GluK3 Ki, cloned homomeric iGluRs, [3H]KA, mean ± SEM
[7] = 10 μM ligand concentration, [3H]KA, mean ± SD (Tables 2, 4)

Compound	AMPA pIC50 with SEM (in brackets) (native AMPA receptors)	IC50 (native AMPA receptors) [µM]	KA IC50, native iGluRs (synaptosomes) (native KA receptors) [µM]	KA pIC50 with SEM (in brackets) (native KA receptors)	NMDA pKi with SEM (in brackets) (native NMDA receptors)	Ki (native NMDA receptors) [µM]	Ki (GluK1) [µM]	Ki (GluK2) [µM]	Ki (GluK3) [µM]	further results
Cl.Cl.Nc1cc(C(=O)O)cc([C@H]2CCN[C@@H]2C(=O)O)c1 (racemic) [(±)-5j, (±)-2,3-trans-(3-Amino-5-carboxyphenyl)pyrrolidine-2-carboxylic acid dihydrochloride]	4.29±0.07	52	86	4.07±0.04	4.87±0.05	14	–	–	–	Ki (GluK2; [5]): > 100 µM; Ki (GluK3; [6]): 19.3 ± 0.9 µM
Cc1ccc(S(=O)(=O)Nc2cc(C(=O)O)cc([C@H]3CCN[C@@H]3C(=O)O)c2)cc1.Cl (racemic) [(±)-5k, (±)-2,3-trans-(3-Carboxy-5-((4-methylphenyl)sulfonamido)phenyl)pyrrolidine-2-carboxylic acid hydrochloride]	4.65±0.09	23	>100	–	4.82±0.03	15	–	–	–	Ki (GluK2; [5]): 19 µM; Ki (GluK3; [6]): 10.9 ± 0.5 µM
Cl.O=C(O)c1cc(NS(=O)(=O)c2ccccn2)cc([C@H]2CCN[C@@H]2C(=O)O)c1 (racemic) [(±)-5l, (±)-2,3-trans-3-(3-Carboxy-5-(pyridine-2-sulfonamido)phenyl)pyrrolidine-2-carboxylic acid hydrochloride]	4.57±0.04	27	>100	–	4.46±0.08	36	–	–	–	Ki (GluK2; [5]): ~100 µM; Ki (GluK3; [6]): 14 ± 0.9 µM
Cl.O=C(O)c1cc(NC(=O)c2ccccc2)cc([C@H]2CCN[C@@H]2C(=O)O)c1 (racemic) [(±)-5m, (±)-2,3-trans-3-(3-Benzamido-5-carboxyphenyl)pyrrolidine-2-carboxylic acid hydrochloride]	4.63±0.04	24	16	4.81±0.03	5.16±0.04	6.9	–	–	–	Ki (GluK2; [5]): ~100 µM; Ki (GluK3; [6]): 3.95 ± 0.2 µM
Cl.O=C(O)c1cc(Br)cc([C@H]2CCN[C@@H]2C(=O)O)c1 [5b, (2S,3R)-3-(3-Bromo-5-carboxyphenyl)pyrrolidine-2-carboxylic acid hydrochloride]	4.60 ± 0.04	26	10	4.99 ± 0.04	5.63 ±0.05	2.4	5.88 ± 0.6	> 100	2.42 ± 0.11	–
Cl.O=C(O)c1cc(-c2cnn[nH]2)cc([C@H]2CCN[C@@H]2C(=O)O)c1 [5d, (2S,3R)-3-(3-Carboxy-5-(1H-1,2,3-triazol-5-yl)phenyl)pyrrolidine-2-carboxylic acid hydrochloride]	4.69 ±0.04	21	20	4.71±0.06	6.08±0.05	0.83	> 50	> 100	10 to 50	increase in affinity for native NMDA receptors (native NMDA receptors; compared to 4a): 7 fold; selectivity/preference for NMDA receptors over AMPA and KA receptors (native NMDA receptors; native receptors): 24 fold; IC50 [1]: 1.36 ± 0.06 µM; IC50 [2]: 3.51 ± 0.18 µM; IC50 [3]: 7.28 ± 0.17 µM; IC50 [4]: 18.5 ± 1.54 µM
Cl.O=C(O)c1cc([C@H]2CCN[C@@H]2C(=O)O)cc(Br)c1Cl [6a, (2S,3R)-3-(3-Bromo-5-carboxy-4-chlorophenyl)pyrrolidine-2-carboxylic acid hydrochloride]	–	> 100	>100	–	–	1 to 10	≥ 100	≥ 100	≥ 100	–
Cl.O=C(O)c1cc([C@H]2CCN[C@@H]2C(=O)O)cc(C(=O)O)c1Cl [6b, 5-((2S,3R)-2-Carboxypyrrolidin-3-yl)-2-chloroisophthalic acid hydrochloride]	–	> 100	>100	–	6.82 ± 0.08	0.16	≥ 100	≥ 100	> 50	IC50 [1]: 0.2 ± 0.02 µM; Ki [1]: 0.2 µM; IC50 [2]: 0.75 ± 0.04 µM; IC50 [3]: 1.33 ± 0.03 µM; IC50 [4]: 5.15 ± 0.23 µM
CNCC[C@@H]1CN[C@H](C(=O)O)[C@H]1c1cccc(C(=O)O)c1 [9b, (2S,3R,4S)-3-(3-Carboxyphenyl)-4-(2-(methylamino)ethyl)pyrrolidine-2-carboxylic acid]	4.16 ± 0.02	69	>100	–	–	> 100	~10	> 100	> 100	GluK1 % specific binding (Table 5) (GluK1): 50 ± 6%; GluK2 % specific binding (Table 5) (GluK2; [3H]KA): 99 ± 6%; GluK3 % specific binding (Table 5) (GluK3; [3H]KA): 83 ± 6%
O=C(O)c1cccc([C@H]2[C@H](CCNCc3ccccc3)CN[C@@H]2C(=O)O)c1 [9c, (2S,3R,4S)-4-(2-(Benzylamino)ethyl)-3-(3-carboxyphenyl)pyrrolidine-2-carboxylic acid]	4.83 ± 0.05	15	–	–	–	> 100	2.98 ± 0.96	> 100	2.46 ± 0.54	GluK2 % specific binding (Table 5) (GluK2; [3H]KA): 86 ± 6%
O=C(O)c1cccc([C@H]2[C@H](CCO)CN[C@@H]2C(=O)O)c1 [9d, (2S,3R,4S)-3-(3-Carboxyphenyl)-4-(2-hydroxyethyl)pyrrolidine-2-carboxylic acid]	4.47 ± 0.007	35	13	4.89 ± 0.3	4.22 ± 0.03	61	> 10	> 100	> 10	GluK1 % specific binding (Table 5) (GluK1): 60 ± 6%; GluK2 % specific binding (Table 5) (GluK2; [3H]KA): 93 ± 7%; GluK3 % specific binding (Table 5) (GluK3; [3H]KA): 57 ± 2%
Cl.O=C(O)C[C@@H]1CN[C@H](C(=O)O)[C@H]1c1cccc(C(=O)O)c1 [9e, (2S,3R,4S)-4-(Carboxymethyl)-3-(3-carboxyphenyl)pyrrolidine-2-carboxylic acid hydrochloride]	–	> 100	>100	–	–	> 100	> 100	> 100	> 100	GluK1 % specific binding (Table 5) (GluK1): 93 ± 3%; GluK2 % specific binding (Table 5) (GluK2; [3H]KA): 97 ± 7%; GluK3 % specific binding (Table 5) (GluK3; [3H]KA): 95 ± 3%
O=C(O)C(F)(F)F.O=C(O)c1ccc([C@H]2CCN[C@@H]2C(=O)O)cc1 [compound 7, (2S,3R)-3-(4-Carboxyphenyl)pyrrolidine-2-carboxylic acid trifluoro acetic acid]	–	> 100	>100	–	–	8.5	> 100	> 100	> 100	IC50 [1]: 45 ± 1.5 µM; IC50 [2]: 165 ± 14.1 µM; IC50 [3]: 193 ± 6.1 µM; IC50 [4]: 159 ± 8.7 µM
(2S,3R)-3-(4-Amino-3-carboxyphenyl)pyrrolidine-2-carboxylic acid dihydrochloride [4g]	–	> 100	>100	–	–	> 100	–	–	–	GluK1 % specific binding (GluK1; 10 μM ligand concentration, [3H]NF608, mean ± SD (Table 2)): (70 ± 16)^d %; GluK2 % specific binding (GluK2; [7]): (77 ± 5)^d %; GluK3 % specific binding (GluK3; [7]): (64 ± 4)^d %
